Sampled rows, rich in hits. Any-hit rate of the full collection: about 1.8%.
TDP2 absorb: blocks human TDP2 phosphodiesterase activity; O95551; actives 0.34% (n = 370,000); inhibition, % at 12.8 µM; AID 720702; recombinant TDP2, T5PNP hydrolysis, p-nitrophenol absorbance 415 nm;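 active means inhibition above the mean of all tested compounds plus 3 SD, set per campaign, cut at about 25% in these data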;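 further: 0% = DMSO with enzyme and 100% = buffer with substrate but no TDP2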
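test system = human TDP2 enzyme | input = TDP2 enzyme at 120 nM final | medium = 50 mM Tris-HCl pH 7.5 with Mg2+, KCl, DTT, BSA | also added = T5PNP substrate, 5 mM | times = 2 h at 37 °C | technique = epi absorbance | benchmarks = high control without enzyme, low control DMSO plus TDP2 | replication = each compound tested once, singlicate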
UHRF1 MBD2 ctr: human UHRF1 methylated DNA binding inhibitors; inhibition, % at 4.4 µM; AID 687016; Q96T88; UHRF1 binding to methylated oligo, TR-FRET; actives 0.75% (n = 370,000);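 further: UHRF1 SRA domain binding a hemimethylated CpG hairpin DNA probe; 0% = median of test compound wells and 100% = reference inhibitor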
LEDGF integ inh: blocks HIV-1 LEDGF/p75-dependent DNA integration | TR-FRET IN-LEDGF/p75 DNA integration, Eu/Cy5 | inhibition, % at 3.7 µM | actives 0.64% (n = 370,000);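 active means inhibition above the screen-wide mean plus 3 SD, cut at about 13% in these data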;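 further: signal is the Cy5 over europium emission ratio at 671 and 618 nm; 0% = plate median of compound wells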
Casp6 inh: inhibitors of human caspase-6; P55212; purified caspase-6, Z-VEID-R110 cleavage fluorescence; inhibition, % at 12.5 µM; actives 0.53% (n = 350,000); AID 686996;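 active means mean inhibition across replicates at least about 35%, with every replicate also reaching that limit, limit read from the data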;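 further: 0% = median of neutral control wells and 100% = no fluorescence left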
NSD2 inh: inhibitors of human histone methyltransferase NSD2; O96028; NSD2 peptide methylation, AlphaScreen, 120 min; inhibition, % at 12.5 µM; actives 0.54% (n = 310,000); AID 743445; in the data active means inhibition above about 50%
MBD2 DNA inh: inhibitors of human MBD2 binding to methylated oligonucleotide; TR-FRET; inhibition, % at 4.4 µM; actives 0.31% (n = 370,000); AID 686964; in the data active means inhibition above about 13%
UHRF1 DNA bind: inhibits human UHRF1 binding to methylated oligonucleotide, MBD2 counter-screen. actives 25% (n = 1,000). shares compounds with MBD2 DNA inh. AID 720530. inhibition, % at 4.4 µM. TR-FRET;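 further: UHRF1 SRA domain binding a labeled hemimethylated CpG hairpin DNA; 0% = vehicle only and 100% = reference inhibitor with vehicle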
MBD2 confirm: confirmation of human MBD2-DBD methylated oligonucleotide binding inhibitors; AID 720531; actives 26% (n = 1,000); inhibition, % at 4.4 µM; shares compounds with MBD2 DNA inh; TR-FRET MBD2-DBD binding to methylated oligonucleotide; in the data active means inhibition above about 14%
* marks the source's active call; other numbers are inactive results; · = no result shown. Unless noted, no stated cut-off is given here; in the data, active means inhibition above about 21%; inactive means the rest.

SMILES	TDP2 absorb	UHRF1 MBD2 ctr	LEDGF integ inh	Casp6 inh	NSD2 inh	MBD2 DNA inh	UHRF1 DNA bind	MBD2 confirm
C[C@@H]1CCC2[C@](C)(CO)[C@@H](O)CC[C@]2(C)[C@@]12CCC(CO)(CCO)O2 (some centres undefined)	-2.0	2.3	2.0	-2.2	4.7	24.6*	8.6	1.6
O=C(Cn1nc(-c2ccccc2Cl)ccc1=O)Nc1ccccc1-c1ccccc1	-21.6	-1.4	1.5	1.1	2.6	43.0*	7.6	1.9
O=C(NCc1ccncc1)C1CCC(=O)N(CCc2ccc(Cl)cc2)C1 (centres undefined)	1.8	48.7*	1.1	0.4	-2.4	24.5*	6.0	2.3
CCOC(=O)c1ccc(NC(=O)NC2CCN(CC(=O)NCc3ccc4c(c3)OCO4)CC2)cc1	-2.3	2.7	1.1	·	0.3	18.6*	7.9	3.6
CCCc1nc2ccc(Cl)cn2c1Cc1ccccc1	-0.6	23.2*	-1.3	6.2	·	18.2*	9.8	5.3
O=C(C[C@@H]1CC[C@H]2[C@@H](COC[C@H](O)CN2C(=O)Nc2ccc(F)cc2)O1)NCCc1ccncc1	·	·	·	-1.9	·	·	·	·
O=C1CSCN1c1ccccc1	·	·	·	-0.1	·	·	·	·
COc1ccc2[nH]c3c(c2c1)CCN1C(=O)C(CC(=O)NCc2ccc(OC)c(OC)c2)C[C@H](C(=O)N2CCOCC2)[C@@]31C (some centres undefined)	-5.8	-0.3	6.2	0.2	·	-2.4	·	·
COc1ccc(CCNCC(O)COc2cccc(C(C)=O)c2)cc1OC (centres undefined)	15.7	25.0*	2.2	-9.2	14.8	17.0*	7.4	3.6
COCC(=O)N1C[C@@H](C)[C@@H](OC)CN(C)C(=O)c2ccc(NC(=O)c3ccccc3)cc2OC[C@@H]1C	·	·	·	0.0	·	·	·	·
CC(=O)Nc1cc(-c2cccc(C(=O)N(C)C)c2)cn2c(-c3ccc(C(C)=O)cc3)cnc12	4.5	-2.7	-2.4	7.7	1.9	14.0*	7.6	4.6
CC1CCC(NC(=O)C2CCN(S(=O)(=O)c3ccc4nc5c(c(C(=O)O)c4c3)CC(C)CC5)CC2)CC1 (centres undefined)	-8.9	1.6	-2.0	21.3	8.3	1.6	·	·
Cc1noc(C)c1NC(=O)N(C)C[C@@H]1Oc2ncc(C#CC3CC3)cc2C(=O)N([C@@H](C)CO)C[C@H]1C	·	·	·	-0.2	·	·	·	·
CN(C)CCCNC(=O)[C@@H]1[C@@H](CO)[C@@H]2Cn3c(ccc(-c4ccccc4)c3=O)[C@H]1N2C(=O)CC1CC1	·	·	·	0.8	·	·	·	·
O=C1NC(=S)S/C1=C\c1ccc(SCc2ccccc2)o1	15.8	82.4*	43.0*	·	19.3	28.6*	11.7	9.7
O=C(NCc1ccc(Cl)cc1)c1ccc(NC(=O)C2CCCO2)cc1 (centres undefined)	14.4	0.3	2.9	-2.1	20.9	0.3	·	·
COc1ccc(CCCc2n[nH]c(=S)o2)cc1C	-5.9	-2.9	6.7	-5.2	0.6	0.5	·	·
CCn1nc(C(=O)Nc2nc(-c3ccccn3)cs2)c2ccccc2c1=O	3.3	-2.5	-5.4	1.9	1.8	27.0*	-2.9	4.4
COC(=O)[C@H](C(C)C)N(Cc1cn(CC2CCCCC2)nn1)S(=O)(=O)c1ccc(F)cc1Br	-9.1	19.0	4.5	·	·	17.4*	6.8	6.9
C[C@@H]1CN([C@@H](C)CO)C(=O)CCCn2cc(nn2)CO[C@H]1CN(C)C(=O)C1CC1	-0.5	0.2	0.5	-2.4	·	13.4*	4.1	1.1
CN(C)c1ncc(C2=C(Cl)C(=O)C(N3CCCC3)=C(Cl)C2=O)s1	27.3*	72.6*	62.8*	·	56.9*	24.3*	36.4*	24.0*
Cc1ccc(NCCN(C)C)c2c(=O)c3cc(O)ccc3sc12	2.1	-4.8	1.0	-79.4	-1.1	13.1*	10.0	27.1*
CCNC(=O)C[C@H]1CC[C@@H]2[C@@H](COc3ccc(NC(C)=O)cc3C(=O)N2C)O1	·	·	·	3.6	·	·	·	·
O=C(NC(=S)NC1CCS(=O)(=O)C1)c1ccccc1 (centres undefined)	9.7	0.1	-0.5	0.5	0.9	-2.8	·	·
CCCc1[nH]nc2c1C(c1ccc(OCCN3CCOCC3)c(OCC)c1)C(C#N)=C(N)O2 (centres undefined)	-1.0	-2.0	3.4	·	-7.3	5.5	·	·
SMILES	TDP2 absorb	UHRF1 MBD2 ctr	LEDGF integ inh	Casp6 inh	NSD2 inh	MBD2 DNA inh	UHRF1 DNA bind	MBD2 confirm
COc1ccc(C(=O)OCC(=O)c2ccc[nH]2)cc1	-13.8	12.6	7.5	3.8	18.5	67.3*	9.4	2.4
CC(=O)Nc1ccc2c(c1)C(=O)N(C)[C@@H]1CC[C@@H](CC(=O)NCc3ccc(Cl)cc3)O[C@H]1CO2	·	·	·	-0.7	·	·	·	·
COc1ccccc1C(=O)NC(CCSC)C(=O)NCC(c1cccs1)N(C)C (centres undefined)	0.3	2.8	0.4	-4.0	31.5	14.2*	11.4	2.2
CC(C)NC(=O)N(C)C[C@@H]1Oc2cc(C#CCN(C)C)ccc2S(=O)(=O)N([C@@H](C)CO)C[C@H]1C	·	·	·	1.7	·	·	·	·
COC(=O)[C@H](CC(C)C)N(Cc1cn(CC2CCCCC2)nn1)S(=O)(=O)c1ccc(F)cc1Br	-1.2	20.9*	3.1	·	·	18.8*	6.8	12.2
O=C(Cn1cc(COc2ccccc2C(F)(F)F)nn1)c1ccc(O)cc1	-0.7	22.1*	7.6	4.1	·	15.3*	11.3	9.2
CO[C@@H]1CN(C)C(=O)c2cc(NC(=O)Nc3ccccc3Cl)ccc2OC[C@H](C)NC[C@@H]1C	·	·	·	-2.5	·	·	·	·
Cc1ccc(C)c2[nH]c(=O)c(CN(CCN3CCOCC3)Cc3nnnn3CC3CCCO3)cc12 (centres undefined)	-10.9	2.7	-0.8	·	-9.1	17.7*	5.7	0.7
COc1cc(/C=C(\C#N)C(=O)NCC2CCCO2)c([N+](=O)[O-])cc1OC (centres undefined)	17.8	20.8*	7.9	·	·	13.9*	7.4	1.8
CC(=O)N(C)C[C@@H]1Oc2ncc(C#Cc3cccnc3)cc2C(=O)N([C@@H](C)CO)C[C@@H]1C	·	·	·	1.9	·	·	·	·
CC(=O)Nc1ccc2nc(C)n(Cc3ccc(Cl)cc3)c(=O)c2c1	-5.0	22.7*	1.5	·	-0.2	14.6*	6.4	2.5
O=C(NC[C@H]1CC[C@H]2[C@H](CN2C(=O)CN2CCOCC2)O1)NC1CCCCC1	·	·	·	1.1	·	·	·	·
CC(C)NC(=O)Nc1ccc2c(c1)CC(=O)N([C@@H](C)CO)C[C@H](C)[C@@H](CN(C)C(=O)Nc1ccc(C(F)(F)F)cc1)O2	·	·	·	0.1	·	·	·	·
COc1ccc(NC(=O)Nc2ccc3c(c2)CC(=O)N([C@@H](C)CO)C[C@H](C)[C@@H](CN(C)S(=O)(=O)c2ccc(OC)cc2)O3)cc1	·	·	·	-0.8	·	·	·	·
O=C(N[C@@H]1CC[C@H](CCNC(=O)C2CC2)O[C@H]1CO)c1ccncc1	·	·	·	1.3	·	·	·	·
COc1ccc(/C=N\NC(=S)SCN2C(=O)C3CCC(C)(C2=O)C3(C)C)cc1 (centres undefined)	-1.7	-10.6	4.0	·	3.5	47.7*	-11.0	-0.9

Screening data as filed in PubChem.
